Six compounds from ChEMBL document CHEMBL1129341, “New neplanocin analogues. 6. Synthesis and potent antiviral activity of 6'-homoneplanocin A1” (J Med Chem, 1996) can be followed below.

≈ marks a conversion by molar mass, not a printed value. Where only a bound is given, the exact number is not on record here.

The subject of assay [1] is E6SM. In words: Cytotoxic activity against HSV-1(KOS) virus in E6SM Cells. The following applies: Homo sapiens. It is filed as functional. Put shortly: (§1)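 Antiviral screen in cell culture (HeLa, HEL, E6SM or Vero, per line). IC50 is the concentration that reduces virus-induced cytopathogenicity by 50%.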
In assay [2] the test system is E6SM. In words: Cytotoxic activity against HSV-2 (G) virus in E6SM Cells. The following applies: Homo sapiens. The assay is classed as functional.
The test system of assay [3] is E6SM. The experiment in a line: Cytotoxic activity against TK-HSV-1 (B2006) virus in E6SM Cells. The following applies: Homo sapiens. It is filed as functional.
For assay [4], the system named is E6SM. In words: Cytotoxic activity against VSV virus in E6SM Cells. The following applies: Homo sapiens. It is filed as functional. Put shortly:
as §1

Assay [5] has as its system E6SM. In words: Cytotoxic activity against vaccinia virus in E6SM Cells. It is filed as functional. The settings on record: Homo sapiens. The essentials: as §1
In assay [6] the test system is HEL. In words: Cytotoxic activity against HCMV (AD-169) virus in HEL Cells. It is filed as functional. The settings on record: Homo sapiens.
Assay [7] relates to HEL. The experiment in a line: Cytotoxic activity against HCMV(Davis) virus in HEL Cells. The assay is classed as functional. The settings on record: Homo sapiens.
The subject of assay [8] is HEL. In words: Cytotoxic activity against TK-VZV (YS/R) virus in HEL Cells. The assay is classed as functional. The settings on record: Homo sapiens.
Assay [9] relates to HEL. In words: Cytotoxic activity against VZV (OKA) virus in HEL Cells. The assay is classed as functional. The settings on record: Homo sapiens. Put shortly: as §1
Assay [10] has as its system HEL. In words: Cytotoxic activity against VZV (YS) virus in HEL Cells. The assay is classed as functional. The settings on record: Homo sapiens.
In assay [11] the test system is HEL. The experiment in a line: Cytotoxic activity against cell growth in HEL Cells. It is filed as functional. The settings on record: Homo sapiens. Put shortly: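 HEL cell cultures. CC50 is the concentration that reduces cell growth by 50%.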
Assay [12] relates to HeLa. The experiment in a line: Cytotoxic activity against Coxsackie B4 virus in HeLa Cells. It is filed as functional. The following applies: Homo sapiens.
In assay [13] the test system is HeLa. The experiment in a line: Cytotoxic activity against Polio-1 virus in HeLa Cells. The assay is classed as functional. The settings on record: Homo sapiens. Put shortly:
as §1

Assay [14] has as its system HeLa. The experiment in a line: Cytotoxic activity against VZV virus in HeLa Cells. The assay is classed as functional. The settings on record: Homo sapiens.
In assay [15] the test system is HeLa. The experiment in a line: Cytotoxic activity against cell morphology in HeLa Cells. The assay is classed as functional. The settings on record: Homo sapiens. The essentials: (§2)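 Host cells under the conditions of the antiviral assays (E6SM, HeLa or Vero, per line). Cytotoxic concentration is the one causing microscopic alteration of normal cell morphology in about 50% of cells.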

Assay [16] concerns Vero. In words: Inhibitory activity against virus plaque formation (PV-3) in Vero cells. The assay is classed as functional, cell-based. The settings on record: Chlorocebus sabaeus. The essentials: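 Poliovirus type 3 in Vero cells. IC50 is the concentration that reduces virus plaque formation by 50%.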
The subject of assay [17] is Vero. The experiment in a line: Inhibitory activity against virus-induced cytopathogenicity (VSV)in Vero cells. It is filed as functional, cell-based. The following applies: Chlorocebus sabaeus. Put shortly: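 Vesicular stomatitis virus in Vero cells. IC50 is the concentration that reduces virus-induced cytopathogenicity by 50%.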
A general note: Cytopathic effects are the visible damage that an infection or toxin causes in cultured cells.

For assay [18], the system named is Vero. In words: Cytotoxic activity against Reo-1 virus in Vero Cells. The following applies: Chlorocebus sabaeus. It is filed as functional.
The subject of assay [19] is Vero. In words: Cytotoxic activity against forest virus in Vero Cells. It is filed as functional. The following applies: Chlorocebus sabaeus. Put shortly:
as §1

The test system of assay [20] is Vero. In words: Cytotoxic activity against Sindbis virus in Vero Cells. The assay is classed as functional. The following applies: Chlorocebus sabaeus.
For assay [21], the system named is Vero. The experiment in a line: Cytotoxic activity against Tacaribe virus in Vero Cells. The assay is classed as functional. The following applies: Chlorocebus sabaeus. Put shortly:
as §1

The subject of assay [22] is Vero. In words: Cytotoxic activity towards viable cells in Vero cells. The assay is classed as functional. The following applies: Chlorocebus sabaeus. The essentials: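 Vero cells. CC50 is the concentration that reduces the number of viable cells by 50%.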
The test system of assay [23] is Vero. In words: Cytotoxic activity against Junin virus in Vero Cells. The settings on record: Chlorocebus sabaeus. It is filed as functional. Put shortly:
as §1

Assay [24] has as its system Vero. In words: Cytotoxic activity against PV-3 virus in Vero Cells. The settings on record: Chlorocebus sabaeus. It is filed as functional.
For assay [25], the system named is E6SM. In words: Cytotoxic activity against cell morphology in E6SM Cells. It is filed as functional. The settings on record: Homo sapiens. Put shortly: as §2
Assay [26] has as its system HEL. In words: Cytotoxic activity against TK-VZV (07/1) virus in HEL Cells. It is filed as functional. The following applies: Homo sapiens.
In assay [27] the test system is Vero. The experiment in a line: Cytotoxic activity against cell morphology in Vero Cells. The assay is classed as functional. The following applies: Chlorocebus sabaeus. The essentials: as §2
Assay [28] can be described thus: Inhibitory activity against S-adenosyl-L-homocysteine hydrolase from rabbit erythrocytes.

Usually CC50 stands for the concentration at which the toxic effect on the cells reaches its halfway point. A high value points to lower toxicity to the cells. The term IC50 denotes the point on the concentration scale where inhibition reaches its midpoint. The low end stands for higher potency, the high end for lower potency.

As for `Nc1ncnc2c1ncn2[C@@H]1C=C(CO)[C@@H](O)[C@H]1O` [NEOPLANOCIN A], the CC50 is greater than 70 µg/mL in assay [1]; greater than 70 µg/mL in [2]; 40 µg/mL (≈ 152 µM) in assay [3]; 7 µg/mL (≈ 26.6 µM) in [4]; 0.7 µg/mL (≈ 2.66 µM) in [5]; 0.3 µg/mL (≈ 1.14 µM) in [6]. Besides, the CC50 in [7] is 0.4 µg/mL (≈ 1.52 µM); in assay [8], 7 µg/mL (≈ 26.6 µM); in [9], 15 µg/mL (≈ 57 µM); in assay [10], 9 µg/mL (≈ 34.2 µM); in [11], greater than 20 µg/mL; in assay [12], greater than 40 µg/mL. In addition, the CC50 in assay [13] was greater than 40 µg/mL; in assay [14], 2 µg/mL (≈ 7.6 µM); in assay [15], greater than 40 µg/mL; in [18], 4 µg/mL (≈ 15.2 µM); in assay [19] it was greater than 10 µg/mL; in assay [20], greater than 10 µg/mL. Also, the cytotoxic concentration (CC50) in assay [21] was determined as 2 µg/mL (≈ 7.6 µM); in assay [22], 152 µg/mL (≈ 577 µM); in assay [23] it was 0.5 µg/mL (≈ 1.9 µM); in [24] it was 2 µg/mL (≈ 7.6 µM); in assay [25], 70 µg/mL (≈ 266 µM); in assay [26] it was 10 µg/mL (≈ 38 µM). This compound showed a CC50 in assay [27] greater than 10 µg/mL. Besides, the IC50 in [16] came to 0.74 µg/mL (≈ 2.81 µM); in assay [17], 1 µg/mL (≈ 3.8 µM); in assay [28], 0.004 µg/mL (≈ 0.0152 µM).

Take `Nc1nc(O)c2ncn([C@@H]3C=C(CCO)[C@@H](O)[C@H]3O)c2n1`: the figures for the IC50 in assay [16] and in assay [17] were greater than 25 µg/mL and greater than 500 µg/mL, respectively. The compound also had a CC50 in [22] greater than 500 µg/mL.

Regarding `Nc1ccn([C@@H]2C=C(CCO)[C@@H](O)[C@H]2O)c(=O)n1`, the IC50 in assay [16] was greater than 25 µg/mL; in [17] it was greater than 500 µg/mL. In assay [22], this compound showed a CC50 greater than 500 µg/mL.

As for `Nc1nccc2c1ncn2[C@@H]1C=C(CCO)[C@@H](O)[C@H]1O`, the results for the IC50 in [16] and in assay [17] were greater than 25 µg/mL and 3.9 µg/mL (≈ 14.1 µM), respectively. Moreover, in assay [22], the CC50 was greater than 500 µg/mL.

Take `Cc1cn([C@@H]2C=C(CCO)[C@@H](O)[C@H]2O)c(=O)[nH]c1=O`: the IC50 in assay [16] is greater than 25 µg/mL; in [17] it was greater than 500 µg/mL. The CC50 in [22] is greater than 500 µg/mL.

For `Nc1ncnc2c1ncn2[C@@H]1C=C(CCO)[C@@H](O)[C@H]1O`, the CC50 in [1] was greater than 400 µg/mL; in [2], greater than 400 µg/mL; in assay [3], greater than 400 µg/mL; in [4], 1 µg/mL (≈ 3.61 µM); in assay [5], 0.1 µg/mL (≈ 0.361 µM); in assay [6], 0.15 µg/mL (≈ 0.541 µM). Further, the CC50 in assay [7] is 0.5 µg/mL (≈ 1.8 µM); in assay [8] it was greater than 50 µg/mL; in [9] it was greater than 50 µg/mL; in [10], greater than 50 µg/mL; in [11], greater than 50 µg/mL; in assay [12] it was greater than 200 µg/mL. In addition, the CC50 was greater than 200 µg/mL in [13]; 0.7 µg/mL (≈ 2.52 µM) in assay [14]; greater than 400 µg/mL in assay [15]; 70 µg/mL (≈ 252 µM) in assay [18]; greater than 400 µg/mL in assay [19]; greater than 400 µg/mL in assay [20]. Further, the CC50 was 20 µg/mL (≈ 72.1 µM) in [21]; greater than 500 µg/mL in assay [22]; 5 µg/mL (≈ 18 µM) in [23]; 2 µg/mL (≈ 7.21 µM) in [24]; greater than 400 µg/mL in assay [25]; greater than 50 µg/mL in assay [26]. Further, the CC50 in assay [27] is greater than 400 µg/mL. For the same compound, the IC50 in assay [16] came to 0.35 µg/mL (≈ 1.26 µM); in assay [17], 1 µg/mL (≈ 3.61 µM).
